Screening results: PubChem, several laboratories
The list is not random: actives were taken first. Their share in the collection is about 1.4%.
NR2E3 ag-1 – activates human photoreceptor nuclear receptor NR2E3 | GST-NR2E3/biotin-RetCOR TR-FRET, 1536-well | inhibition of corepressor binding, % at 4.78 µM | actives 0.12% (n = 320,000);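 active = percent inhibition above the cutoff of mean plus 3 SD of all tested compounds, set per screening campaign, cut at about 20% in these data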;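 also: 0% = DMSO wells and 100% = biotin wells as full block of FRET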
Target sequence (Q9Y5X4 whole entry, looked up): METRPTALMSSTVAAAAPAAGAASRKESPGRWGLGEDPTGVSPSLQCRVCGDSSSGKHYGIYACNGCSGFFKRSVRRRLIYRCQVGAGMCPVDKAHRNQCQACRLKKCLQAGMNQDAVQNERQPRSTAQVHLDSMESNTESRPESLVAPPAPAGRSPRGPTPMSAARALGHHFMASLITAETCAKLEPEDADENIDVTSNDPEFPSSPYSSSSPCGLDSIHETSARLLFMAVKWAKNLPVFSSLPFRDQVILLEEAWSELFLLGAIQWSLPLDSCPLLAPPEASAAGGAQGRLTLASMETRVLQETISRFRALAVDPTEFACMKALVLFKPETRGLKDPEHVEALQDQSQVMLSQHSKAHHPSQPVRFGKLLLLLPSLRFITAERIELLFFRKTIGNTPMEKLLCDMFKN
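Format: 1536-well format; test system: GST-NR2E3 and biotin-RetCOR proteins; read-out basis: percent inhibition of TR-FRET ratio; timing: 5 h incubation at 4 °C; detection: time-resolved FRET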
NR1D1 modulator – modulators of human Rev-erb alpha DNA binding; P20393; Rev-erbα–FITC-DNA binding, fluorescence polarization, 90 min; activity, % at 10 µM; actives 0.79% (n = 370,000); AID 1259318;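 active = activity above about 14%, limit read from the data; passing the limit was not always enough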;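 also: 0% = DMSO wells with 35 nM protein and 100% = DMSO wells with 750 nM protein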
NR2E3 ag-2 – activates human NR2E3 receptor | actives 0.35% (n = 360,000) | Q9Y5X4 | CHO-S Gal4-NCOR/VP16-NR2E3 two-hybrid, luciferase | inhibition of corepressor binding, % at 3.98 µM;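 active = inhibition above the mean of all tested compounds plus 3 SD, cut at about 70% in these data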;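 also: 0% = DMSO with NR2E3 transfected cells and 100% = cells lacking NR2E3 construct; higher means lower luciferase signal from less NR2E3 corepressor binding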
PG9 binder – small molecules binding HIV-1 gp120 antibody PG9; actives 0.43% (n = 360,000); AID 624416; inhibition, % at 6.7 µM; TR-FRET gp120-PG9 antibody binding; in the data active = inhibition above about 8.5%
NR1D1 mod conf – Rev-erb alpha (human) modulation, hit confirmation. shares compounds with NR1D1 modulator. Rev-erb alpha FITC-DNA binding, fluorescence polarization, 90 min. activation, % at 25 µM. actives 61% (n = 3,000). AID 1259319;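 active = activation at or above a set limit, or at least 3 SD above the negative control mean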;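 also: 0% = 35 nM protein with DMSO and 100% = 750 nM protein high control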
RORg DNA counter – affects RORgamma DNA binding in a Rev-erb alpha counter-screen; shares compounds with NR1D1 modulator; purified RORgamma protein-FITC-DNA binding, fluorescence polarization; IC50, µM; actives 8% (n = 910);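 active = Compounds whose fitted half-maximal concentration for disrupting protein-DNA binding is below 10 micromolar; the record names Rev-erb in its text, so the target is in doubt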
Starred values were filed as active, the others as inactive; i = inactive; . = no result given.

SMILES | NR2E3 ag-1 | NR1D1 modulator | NR2E3 ag-2 | PG9 binder | NR1D1 mod conf | others
CN1/C(=C/C(=S)NC(=O)C2(C)CC2(Cl)Cl)C(C)(C)c2ccccc21 (stereo not drawn) | -3 | 23* | 0 | 0 | -2
COc1ccc(CNS(=O)(=O)/C=C/c2ccc(F)cc2CNC(=O)OC(C)(C)C)cc1 | . | -3 | . | . | .
C=C(C)[C@@H]1CC2=C(OC)C(CC=C(C)C)(CC=C(C)C)C(=O)C(C(=O)c3ccccc3)=C2O1 | . | 4 | . | . | .
CN1C(=O)c2cc(NS(C)(=O)=O)ccc2OC[C@H]2O[C@@H](CC(=O)NCc3ccc(-c4ccccc4)cc3)CC[C@@H]21 | . | 83* | . | . | 20*
CCOC(=O)c1c(-c2ccccc2)csc1NC(=O)/C(C#N)=C\c1ccc(O)c(OC)c1 | . | 42* | -46 | -2 | 12*
CN(C)C1CN(Cc2cn(Cc3ccc(C(F)(F)F)cc3)nn2)S(=O)(=O)C1 (stereo not drawn) | . | 0 | -7 | -1 | .
COc1ccc(-n2c(SCC(=O)C(C)(C)C)nc3ccsc3c2=O)cc1 | -1 | 21* | 0 | 3 | 20*
Cc1c(C(=O)OCC(=O)Nc2ccc(S(N)(=O)=O)cc2)oc2c1ccc1ccccc12 | 4 | 16* | -8 | 5 | 18
Cc1nnsc1-c1onc(C)c1C(=O)Nc1cc(Cl)cc(Cl)c1 | 1 | 25* | -21 | -1 | 11
COc1ccc(C[N+]2=C(N)N[C@@]3(C=C(C)Cn4c(=O)n(-c5ccccc5)c(=O)n43)C2)c(OC)c1 | . | 0 | . | . | .
CCOC(=O)c1nn(-c2ccc(F)cc2)c(=O)cc1OCC(=O)Nc1ccc(F)c(F)c1 | -2 | 170* | 3 | -1 | 129* | RORg DNA counter=i
O=C(CCCn1c(=S)[nH]c2cc3c(cc2c1=O)OCO3)NCCc1ccccc1Cl | 8 | 27* | -18 | 5 | 22*
COc1ccc(NC(=O)N(C)C[C@@H]2OCc3ccccc3-c3c(n(C)c4ccccc34)C(=O)N([C@H](C)CO)C[C@H]2C)c(OC)c1 | . | 2 | -89 | 0 | .
COc1ccc(N(C(=O)c2snc(C(N)=O)c2N)C(C(=O)NCc2ccccc2)c2ccc(O)cc2)cc1 (stereo not drawn) | . | -4 | -13 | -1 | .
COCCN(C(=O)c1ccc(-c2ccc(Cl)cc2)o1)c1c(N)n(CC(C)C)c(=O)[nH]c1=O | 2 | -5 | -50 | 0 | .
CCCCNC(=O)C[C@@H]1C(=O)N2CCCC3=C2[C@@]1(C(=O)OC)CCCC3 | . | 1 | . | . | .
O=C(Cc1cccs1)NNC(=S)NCc1ccco1 | 1 | -3 | 22 | 3 | .
COc1ccc(CN2C(=O)c3cccc4cccc(c34)C2=O)cc1 | -1 | 23* | -4 | 0 | 15*
COC(=O)c1ccccc1NC(=S)NC(=O)c1ccccc1 | 4 | -2 | 33 | 0 | .
Cc1cccc(Cn2cc(CN3CC(N(C)CCOC(=O)c4cc(C)cc(C)c4)CS3(=O)=O)nn2)c1 (stereo not drawn) | . | 0 | . | . | .
CN1C(=O)N(C)c2ccc(Br)c3cccc1c23 | . | 89* | -39 | -2 | 81* | RORg DNA counter=>40
Cc1nc(-c2ccccc2)nc2[nH]c(-c3ccccc3)cc(=O)c12 | 2 | 90* | 12 | 7 | 81* | RORg DNA counter=>40
COc1ccc(Cn2cc(CN3[C@@H](C)COc4cc(Br)ccc4S3(=O)=O)nn2)cc1 | . | 5 | . | . | .
COc1cc(CC2COC(=O)C2Cc2ccc(O)c(OC)c2)ccc1O (stereo not drawn) | . | 0 | . | -1 | .
CC(=O)CC[C@@H]1CC[C@]2(CCCN(C(=O)c3ccc4ccccc4n3)C2)O1 | . | -1 | . | . | .
SMILES | NR2E3 ag-1 | NR1D1 modulator | NR2E3 ag-2 | PG9 binder | NR1D1 mod conf | others
COc1ccc(C2NC(=O)NC(C)=C2C(=O)OC2CCCC(C)C2)cc1 (stereo not drawn) | 6 | 18* | 8 | 2 | 8
COCCNC(=S)N(Cc1cc2cc(C)ccc2n2nnnc12)C1CCCC1 | -1 | 54* | -30 | -1 | 22*
CC(C)c1nc2sc3c(SCC(N)=O)ncnc3c2c2c1CCC2 | -1 | 869* | 4 | -2 | 711* | RORg DNA counter=>40
Cc1ccc(C(=O)CCC(=O)OCC(=O)N2CCN(S(=O)(=O)c3ccc(C)cc3C)CC2)cc1 | . | -5 | -8 | -1 | .
Cn1c(=O)c2c(SCC(=O)Nc3ccccc3F)nc(C3CC3)nc2n(C)c1=O | -2 | 1 | -32 | 1 | .
O=C(NCCOc1ccccc1)c1ccccc1Cl | 0 | -7 | -119 | 0 | .
Cc1ccc2c(c1)C1CS(=O)(=O)N(Cc3ccccc3)CN1C2 (stereo not drawn) | . | 2 | . | . | .
Cc1nn(-c2ccccc2)c(Cl)c1/C=N/Nc1nncc(=O)[nH]1 | 0 | 25* | 5 | -4 | 18
O=S(=O)(c1ccccc1)c1cnn2c(C(F)(F)F)cc(-c3ccccc3)nc12 | -1 | -2 | -16 | 1 | .
COc1ccc(NC(=S)N(CCCN2CCOCC2)Cc2ccco2)cc1 | -1 | 5 | -7 | -1 | .
COC(=O)[C@]12C[C@H](CC(=O)NCc3ccc(C)o3)C(=O)N(Cc3ccccc3)C1=C[C@H](C1CCCC1)O[C@@H]2C | . | -8 | . | 2 | .
Cc1cccc2cc(C#N)c(SCC#N)nc12 | -7 | 63* | -1 | 2 | 53* | RORg DNA counter=>40
O=C(Nc1nc(-c2ccc(F)cc2)cs1)C1CCN(C(=O)c2ccc(F)cc2)CC1 | -1 | -3 | 1 | -1 | .
COC(=O)[C@]12C[C@H](CC(=O)NCc3cccs3)C(=O)N(Cc3cccc4ccccc34)C1=C[C@H](COCc1ccccc1)O[C@@H]2C | . | 0 | . | . | .
Cc1nc(NC(=O)c2ccccc2)sc1Cc1ccc2c(c1)OCO2 | 2 | 3 | -156 | -2 | .
S=C(Nc1cccc(Cl)c1)OC1CCC12CCC(c1ccccc1)CC2 (stereo not drawn) | . | 1 | . | . | .
COC(=O)C1CN(CC(C)C)CCS(=O)(=O)N1Cc1ccc(C(F)(F)F)cc1 (stereo not drawn) | . | 1 | . | . | .
Nc1ccn([C@@H]2O[C@H](CNS(=O)(=O)c3cc4ccccc4s3)[C@@H](O)[C@H]2O)c(=O)n1 | . | 3 | -9 | 1 | .
CCCNC(=O)CS(=O)(=O)Cc1nc(-c2cccc(OC)c2)oc1C | 4 | -6 | 10 | -1 | .
CCN(c1ccc(F)cc1)S(=O)(=O)c1ccc2[nH]cc(C(=O)NCCCN3CCOCC3)c(=O)c2c1 | 0 | 1 | -13 | 1 | .
CCOC(=O)c1nn(-c2ccccc2)c(=O)cc1SC1CCCCC1 | -1 | 29* | -6 | 1 | 26*
CCCCN(C(=O)c1ccc(-c2ccc(Cl)cc2)o1)c1c(N)n(CC(C)C)c(=O)[nH]c1=O | 6 | 18* | 8 | -2 | -16
COc1cc(NC(=O)c2cc(-c3cccnc3)nc3ccc(Br)cc23)cc(OC)c1 | 3 | 31* | 15 | 3 | 20*
C[C@H](O)[C@@H]1C(=O)N2CCc3c([nH]c4ccccc34)[C@@H]2C[C@@H]1N(C)Cc1ccc(Cl)cc1 | . | 5 | -36 | -1 | .
Cn1c(SCC(=O)NCC2CCCO2)ncc(C(=O)Nc2ccc(Cl)cc2)c1=O (stereo not drawn) | 1 | 24* | -35 | -3 | 2
O=C1CN(c2nc(-c3ccccc3)c3cc(Cl)ccc3n2)c2ccccc2N1 | -2 | 32* | 15 | -2 | -1
